Data set [1] is described as follows: Cmax in Sprague-Dawley rat at 10 mg/kg, po dosed as aqueous suspension of 1% polysorbate 80 in 0.5% methylcellulose after 2 to 4 hrs by LC/MS/MS analysis. In kind it is ADME, organism-based. The arrangement: dose 10 mg/kg, route oral. The settings on record: in vivo.
Data set [2] can be described thus: AUC in Sprague-Dawley rat at 10 mg/kg, po dosed as aqueous suspension of Labrafil M 1944CS/DMAC/polysorbate 80, 85:10:5 (v/v) after 0.25 to 24 hrs by LC/MS/MS analysis. The format is ADME, organism-based. Also on record: time 0.25-24 hr, dose 10 mg/kg, route oral. The settings on record: plasma.
Data set [3] is described as follows: Solubility in simulated gastric fluid. In kind it is physicochemical. Summed up: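 Solubility measured in simulated gastric fluid and in simulated intestinal fluid (fed state).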
For data set [4], the system named is Liver microsomes. Briefly: Metabolic stability in NADPH-fortified rat liver microsomes assessed as GSH adduct formation at 10 uM after 30 mins by HPLC/UV/MS analysis. The format is ADME, Microsome. The note with it: 0.5 h. Summed up:
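Pooled rat or human liver microsomes 1 mg/mL, 10 μM substrate, 100 mM potassium phosphate pH 7.4, 37 °C, started with NADPH-regenerating system (1.3 mM NADP+, 3.3 mM glucose-6-phosphate, 3.3 mM MgCl2, 0.5 U/mL G6PDH); GSH 5 mM in trapping runs. Sampled 0 and 30 min, acetonitrile quench; abundance as UV peak area (330–340 nm) fraction of all drug-related components by HPLC/UV/MS.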
(Liver microsomes are vesicles of endoplasmic reticulum, rich in cytochrome P450 enzymes.)

Data set [5] in a line: Drug metabolism in bile duct cannulated Sprague-Dawley rat assessed as unchanged parent drug remaining in bile at 20 mg/kg, po after 24 hrs by HPLC/UV/MS analysis. In kind it is ADME, organism-based. Also on record: dose 20 mg/kg, route oral. The note with it: read-out: Activity. A digest of the protocol: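 Male Sprague–Dawley bile duct cannulated rats (n = 3) dosed orally at 20 mg/kg in PEG/ethanol 90:10; vehicle-dosed controls (n = 3). Bile and urine pooled over 0–24 h, acetonitrile-precipitated and profiled by HPLC/UV/MS (Hydro-RP column, PDA 200–550 nm, positive-ion full and data-dependent scans).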

A short description of data set [6]: Displacement of [125I]sauvagine from CRF2 receptor in porcine choroid plexus homogenate by binding titration assay. The format is tissue-based, Sus scrofa. Summed up:
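Porcine choroid plexus homogenate; inhibition of [125I]-sauvagine binding measured in a titration format.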

For data set [7], the system named is Rattus norvegicus. The experiment in a line: Total plasma concentration in Sprague-Dawley rat at 3 mg/kg, po after 1 to 3 hrs by LC/MS/MS analysis. The format is ADME, organism-based. Also on record: dose 3 mg/kg, route oral. The note with it: in vivo.
Data set [8] deals with Rattus norvegicus. Briefly: Plasma free concentration in Sprague-Dawley rat at 0.56 mg/kg, po after 1 to 3 hrs by LC/MS/MS analysis. The settings on record: in vivo. The arrangement: dose 0.56 mg/kg, route oral. The format is ADME, organism-based.
Data set [9] concerns Rattus norvegicus. Briefly: Ex vivo receptor occupancy of CRF1 receptor in Sprague-Dawley rat brain parietal assessed as inhibition of [125I]sauvagine binding at 1 mg/kg, po after 90 mins by autoradiography. The settings on record: 1.5 h. In kind it is functional.
Data set [10] concerns Rattus norvegicus. The experiment in a line: Anxiolytic activity in Sprague-Dawley rat assessed as decrease in exit latency at 1 mg/kg, po after 60 mins by defensive withdrawal test relative to control. In kind it is functional. Also on record: scale not given: the % may be the effect or the level left. A digest of the protocol: (§1)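 Rats placed in a darkened chamber within an open illuminated field; time to emerge measured 60 min after oral dosing (0.56–3 mg/kg), n = 8; percent decrease in exit latency versus vehicle-treated animals, p < 0.05 significance.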

Data set [11] relates to Rattus norvegicus. The experiment in a line: Anxiolytic activity in Sprague-Dawley rat assessed as decrease in exit latency at 1.8 mg/kg, po after 60 mins by defensive withdrawal test relative to control. In kind it is functional. Also on record: scale not given: the % may be the effect or the level left. A digest of the protocol:
as §1

In data set [12] the test system is Rattus norvegicus. Briefly: Anxiolytic activity in Sprague-Dawley rat assessed as decrease in exit latency at 3 mg/kg, po after 60 mins by defensive withdrawal test relative to control. The format is functional. Also on record: scale not given: the % may be the effect or the level left. Summed up: as §1
The nature of data set [13]: AUC in Beagle dog at 2 mg/kg, po dosed as […] after 0.25 to 24 hrs by LC/MS/MS analysis. In kind it is ADME, organism-based, Canis lupus familiaris. The arrangement: time upper 24 hr, time lower 0.25 hr, dose 2 mg/kg, route oral. The note with it: in vivo.
Data set [14] deals with Rattus norvegicus. Briefly: Toxicity in Sprague-Dawley rat at 20 mg/kg after 2 weeks. The format is organism-based. The note with it: in vivo, 336 h. Also on record: dose 20 mg/kg.
The subject of data set [15] is Rattus norvegicus. Briefly: Neurotoxicity in Sprague-Dawley rat assessed as alteration of motor coordination up to 60 mg/kg by rotarod test. The settings on record: in vivo. Also on record: dose 60 mg/kg. The format is toxicity, organism-based. In general terms: The rotarod test checks motor coordination on a turning rod.

Values after ≈ are worked out from the molar mass of the structure shown.

The Cmax is the highest concentration seen after dosing. A word on the AUC: it is concentration integrated over time. As usually defined, the solubility is the dissolved amount per volume that the medium holds. A word on the IC50: it is the concentration at which inhibition is half-maximal. For orientation: inhibition in vivo means the change of the read-out against control, counted positive when it falls. In turn, `COC[C@H](C1CC1)n1cc(C#N)nc(Nc2cc(C)c(OC(F)F)nc2C)c1=O` displayed a peak concentration (Cmax) in [1] of 860 nM. The area under the curve (AUC) in [2] was found to be 8.8 µM·h; in data set [13], 7.6 µM·h. Moreover, the concentration in solution in data set [3] (solubility) came to 15 µg/mL (≈ 37 µM). Also, the Activity in data set [4] is 3%; in data set [10] it was 28%; in data set [11], 60%; in data set [12], 56%; in data set [14], “Non-toxic”; in data set [15] it was “Non-toxic”. Further, the dose excreted at 24 h in data set [5] is 3%. The concentration for half-maximal inhibition (IC50) in [6] was over 10 µM. The concentration in [7] came to 140 nM. In data set [8], the “Cp(f)” value is listed as 0.84 nM. Moreover, the inhibition in vivo at 1 mg/kg in data set [9] worked out at 43%.

(Values after ChEMBL document CHEMBL1154735, “A strategy to minimize reactive metabolite formation: discovery of (S)-4-(1-cyclopropyl-2-methoxyethyl)-6-[6-(difluoromethoxy)-2,5-dimethylpyridin-3-ylamino]-5-oxo-4,5-dihydropyrazine-2-carbonitrile as a potent, orally bioavailable corticotropin-releasing factor-1 receptor antagonist” (J Med Chem, 2009).)
